Measured values as given in PMC3932306 (Journal of natural products, 2013).

Columns and labels:
cathepsin L [1] = target: T1, cathepsin L (Homo sapiens, UniProt P07711); experiment: Cathepsin L inhibition assay; format: biochemical; settings: for Selectivity Index: IC50 of assayed protease / IC50 cathepsin L
Method in brief: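 Recombinant human cathepsin L (3.0 ng/mL) with 20 µM Z-Phe-Arg-AMC in 50 mM sodium acetate, 100 mM NaCl, 1.0 mM EDTA, 4 mM DTT, pH 5.5, at 25 °C. Fluorescence read at 365/450 nm. Dose-response was […], 3-fold, 333–0.46 nM, in triplicate, with immediate mixing or 30 min enzyme–inhibitor preincubation. Data were scaled to E-64-c/DMSO controls and fitted to a four-parameter logistic model for IC50. Selectivity index = IC50 of the assayed protease / IC50 of cathepsin L for each condition.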

human cathepsin H = human cathepsin H (Homo sapiens, UniProt P09668); experiment: Selectivity: cathepsin H inhibition; format: biochemical; settings: at the highest assay concentrations
human cathepsin H, sequence (P09668 116-335 limits assumed, other chains not shown): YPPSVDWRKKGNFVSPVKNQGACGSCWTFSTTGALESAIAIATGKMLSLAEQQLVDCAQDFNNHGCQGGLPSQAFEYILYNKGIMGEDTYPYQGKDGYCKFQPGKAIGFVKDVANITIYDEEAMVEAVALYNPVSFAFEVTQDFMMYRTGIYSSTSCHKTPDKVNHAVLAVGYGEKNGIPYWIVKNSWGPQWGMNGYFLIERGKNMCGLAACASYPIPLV
Method in brief: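 Human cathepsin H (50 ng/mL) in 50 mM potassium phosphate, 3 mM cysteine, 1 mM EDTA, pH 6.4, with 200 µM Arg-AMC substrate. Dose-response ran with 0 min and 30 min enzyme–inhibitor preincubation, otherwise as for the cathepsin L assay, in technical triplicate.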

cathepsin L [2] = target: T1, cathepsin L; experiment: Active-site directed probe; format: binding; settings: 30 min preincubation; enzyme 100 nM
Method in brief: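 Test compound in a 6-point, 3-fold serial dilution (10% DMSO) was preincubated 30 min at room temperature with recombinant human cathepsin L in 100 mM sodium acetate, 1.0 mM EDTA, 4 mM DTT, pH 5.5. CLIK-148 and DMSO served as controls. Biotinylated epoxide probe DCG-04 (10 µM stock) was added for 30 min at room temperature. Samples were denatured at 70 °C for 5 min, run on 12% Bis-Tris SDS-PAGE and blotted to nitrocellulose. Detection used avidin/biotinylated HRP with chemiluminescence.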

cathepsin L [3] = target: T1, cathepsin L; experiment: Reversibility: preincubation-dilution experiment; format: biochemical; settings: preincubation-dilution and activity-probe experiments
Method in brief: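 Preincubation-dilution test: cathepsin L at 100-fold final assay concentration was incubated 30 min with a concentrated test compound in 2 µL. The mix was then diluted 100-fold into assay buffer containing 10 µM Z-FR-AMC, 200 µL final. AMC release was monitored continuously in kinetic mode for 2 h. Activity was compared against a vehicle control.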

murine cathepsin L = settings: cited from earlier work
[4] = system: Plasmodium falciparum falcipain proteases; settings: cited from earlier work

T1 sequence (P07711 114-333): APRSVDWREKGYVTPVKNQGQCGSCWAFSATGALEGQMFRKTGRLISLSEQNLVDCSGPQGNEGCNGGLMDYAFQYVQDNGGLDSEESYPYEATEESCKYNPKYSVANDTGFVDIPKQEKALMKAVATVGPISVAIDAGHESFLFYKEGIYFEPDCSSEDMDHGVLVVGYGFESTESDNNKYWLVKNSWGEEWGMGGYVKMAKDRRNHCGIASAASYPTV

CC[C@H](C)[C@@H](C(=O)O[C@@H](CC(C)C)C(=O)N[C@@H](CC(C)C)C(=O)N[C@@H](C)/C=C/C(=O)N1C(=O)C=C(OC)[C@@H]1C)N(C)C [compound 1, gallinamide A]
Selectivity Index (cathepsin L [1]; 0 min): 1
Selectivity Index (cathepsin L [1]; 30 min): 1
inhibition at 3 µg/mL (cathepsin L [1]; read-out: inhibition of cathepsin L): 97 to 99%
activity against cathepsin H (in words) (human cathepsin H): inactive
concentration giving complete loss of DCG-04 probe labeling (cathepsin L [2]): 333 nM
concentration giving decreased DCG-04 probe labeling (cathepsin L [2]): 111 nM
mode of inhibition (cathepsin L [3]): irreversible
inhibition of murine cathepsin L (in words) (murine cathepsin L): moderate inhibition
mode of inhibition of falcipain proteases ([4]; based on kinetic model fitting): covalent, irreversible inhibitor
inhibition of P. falciparum falcipain proteases (in words) [4]: potent inhibition
